Source: PubChem
TRPC6 activator: mouse TRPC6 channel activators, primary screen, cell-based, HEK293, membrane potential dye; Short transient receptor potential channel 6 (Mus musculus), Q61143; 310,000 compounds, 0.13% hits; B-score at 10 µM; HEK293-TRPC6 membrane potential dye fluorescence; active compounds read high;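 active means B-score of the integrated fluorescence ratio above library mean plus 3 SD, and starting fluorescence ratio within library mean plus 5 SD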;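 further: higher score means more depolarization so channel activation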
Target sequence (Q61143 whole entry, looked up): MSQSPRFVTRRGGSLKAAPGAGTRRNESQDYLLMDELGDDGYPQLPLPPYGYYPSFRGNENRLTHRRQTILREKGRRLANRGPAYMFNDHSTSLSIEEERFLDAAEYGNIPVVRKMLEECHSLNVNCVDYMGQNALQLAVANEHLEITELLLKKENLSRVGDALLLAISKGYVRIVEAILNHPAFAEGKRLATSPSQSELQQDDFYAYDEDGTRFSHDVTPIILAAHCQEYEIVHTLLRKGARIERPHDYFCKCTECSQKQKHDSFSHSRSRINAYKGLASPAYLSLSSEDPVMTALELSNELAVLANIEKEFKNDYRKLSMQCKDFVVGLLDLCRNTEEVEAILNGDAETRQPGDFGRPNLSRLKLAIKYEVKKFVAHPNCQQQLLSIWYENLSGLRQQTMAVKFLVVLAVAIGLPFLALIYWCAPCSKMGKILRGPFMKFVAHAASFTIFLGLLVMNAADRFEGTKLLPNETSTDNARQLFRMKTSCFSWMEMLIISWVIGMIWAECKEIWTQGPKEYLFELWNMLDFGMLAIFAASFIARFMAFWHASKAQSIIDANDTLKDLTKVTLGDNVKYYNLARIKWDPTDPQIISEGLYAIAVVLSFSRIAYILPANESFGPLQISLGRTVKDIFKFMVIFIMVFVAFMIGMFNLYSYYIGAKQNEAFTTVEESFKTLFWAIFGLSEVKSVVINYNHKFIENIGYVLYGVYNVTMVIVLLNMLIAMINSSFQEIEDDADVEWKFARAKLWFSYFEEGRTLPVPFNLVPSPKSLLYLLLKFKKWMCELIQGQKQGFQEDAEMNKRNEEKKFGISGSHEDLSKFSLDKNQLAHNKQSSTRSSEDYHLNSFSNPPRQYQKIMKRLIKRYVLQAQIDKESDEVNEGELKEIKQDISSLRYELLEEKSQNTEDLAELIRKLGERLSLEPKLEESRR
TRPC4 act: activators of mouse TRPC4 channel, primary screen, Fluo4 calcium, HEK293 TRPC4beta/mu-opioid cells; Short transient receptor potential channel 4 (Mus musculus), Q9QUQ5; Fluo4 calcium fluorescence; active compounds read high; B-score at 10 µM; 310,000 compounds, 0.49% hits; AID 2237, 2010;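 active means B-score above 5 SD of library B-scores, and initial fluorescence ratio not above library mean plus 5 SD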;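 further: positive B-score marks a calcium rise read as TRPC4 activation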
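Technique: kinetic Fluo4 calcium fluorescence; Test system: TRPC4beta and mu-opioid receptor HEK293 stable cells; Measure: B-scored integrated calcium fluorescence ratio; Benchmarks: low control buffer alone, high control maximal DAMGO; Schedule: 45 min room-temperature Fluo4 loading, 110 s read.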
TRPC4 block: inhibitors of mouse TRPC4 channel, primary screen, Fluo4 calcium, HEK293 TRPC4beta/mu-opioid cells | DAMGO-evoked Fluo4 calcium flux; active compounds read low | B-score at 10 µM | Short transient receptor potential channel 4 (Mus musculus), Q9QUQ5 | 300,000 compounds, 0.39% hits;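 active means B-score over 3 SD under the library average, no early fluorescence shift, positive overall ratio signal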
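Assay system: TRPC4beta/mu-opioid receptor HEK293 cell line; compound dosing: single concentration per test compound; detection: Fluo4 Ca2+ flux fluorescence; evaluation: per-well B score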
TRPC4 PAM: positive allosteric modulators of TRPC4, primary screen, cell-based, mouse TRPC4beta, HEK293 mu-opioid, Fluo-4 calcium; DAMGO EC20, Fluo-4 Ca2+ flux; active compounds read high; B-score at 10 µM; 310,000 compounds, 0.42% hits; AID 2227, 2009;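 active means B-score of calcium response area above 5 SD of library B-scores, with initial fluorescence ratio within 5 SD of library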;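 further: B-score of integrated fluorescence ratio over time as area under calcium response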
TRPC6 inhibitor: mouse TRPC6 channel inhibitors, primary screen, cell-based, HEK293, membrane potential dye; 310,000 compounds, 1.1% hits; ACh-evoked depolarization; active compounds read low; B-score at 10 µM; Short transient receptor potential channel 6 (Mus musculus), Q61143;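 active means B-score under library mean minus 3 SD, initial fluorescence not abnormally high, positive integrated signal ratio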;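 further: B-score derived from integrated fluorescence ratio over the kinetic read; more negative B-score means stronger inhibition of depolarization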
Numbers without * were called inactive; i = inactive. Shown are actives, neighbours in structure and some others; about 2.3% of the full set was active somewhere.

SMILES	TRPC6 activator	TRPC4 act	TRPC4 block	TRPC4 PAM	TRPC6 inhibitor
CCNC(=O)c1ccccc1-c1nc(-c2ccccc2)no1	i	i	i	i	i
CC(C)(C)CC(C)(C)NCC(O)COc1ccc2c(c1)CCC2 (stereo not drawn)	i	i	-6*	i	i
O=C(/C=C/c1ccccc1)NC(=S)NNC(=O)Cc1cccs1	i	i	i	i	i
COc1ccc(C(=O)NC(=S)NNC(=O)c2cccc(C)c2)cc1	i	214*	i	i	i
Fc1ccc(NC(=S)N2CCN(c3ccccn3)CC2)cc1Cl	i	i	i	i	i
COc1ncccc1C(=O)N1CCC(n2nccc2NC(=O)CC(C)C)CC1	i	i	i	i	i
CC(C)OCCCNC(=O)C1CCC(CNS(=O)(=O)c2cccc3nsnc23)CC1 (stereo not drawn)	i	i	i	i	i
Cn1c(/N=C/c2cccs2)nc2ccccc21	i	i	i	i	i
C/C(=N\Nc1ccc2nncn2n1)c1ccco1	i	i	i	i	i
NC1=NC(=O)/C(=C\c2ccsc2)S1	i	i	i	i	i
CCCCn1c(N)c(N(CCOC)C(=O)c2ccc(-c3ccc(C(C)=O)cc3)o2)c(=O)[nH]c1=O	i	i	i	92*	i
O=C(CCCN1C(=O)c2cccc3cccc(c23)C1=O)N1CCN(c2ccc(F)cc2)CC1	i	i	i	i	i
CCn1ncc(C2=NOC(C(=O)NCC(C)C)C2)c1C (stereo not drawn)	i	i	i	i	i
Cc1c(Cl)c([N+](=O)[O-])nn1CCCC(=O)NC1CCCCC1	i	i	i	i	i
CC(Oc1ccc(Cl)cc1Cl)c1nc(-c2ccc(NC(=O)c3cccnc3)cc2)no1 (stereo not drawn)	i	i	i	i	i
O=S(=O)(c1ccccc1)N1CCN(C/C=C/c2ccccc2)CC1	i	i	-6*	i	i
COc1ccc(C(CNC(=O)c2cccc(NS(=O)(=O)c3ccccc3)c2)N(C)C)cc1 (stereo not drawn)	i	53*	-6*	i	i
CCN1CCCC1CNCc1ccc(Cl)cc1Cl (stereo not drawn)	i	i	i	29*	i
Oc1ccc(CN2CCCCC2)nc1-c1ccccc1	i	i	-6*	i	i
CC(C)(C)C1CCc2c(sc(NC(=O)C3CC=CCC3C(=O)O)c2C#N)C1 (stereo not drawn)	i	i	-6*	i	i
c1ccc2[nH]c(NCCCN3CCOCC3)nc2c1	i	i	i	i	i
Cc1nn(-c2cccc(Cl)c2)c2nc(C(F)(F)F)[nH]c(=O)c12	i	i	-8*	i	i
COc1cccc(NCc2cc(=O)oc3cc(C)c(C(C)C)cc23)c1	i	i	i	i	i
Cc1ccc(CC(CC(=O)O)C(=O)NCC23CC4CC(CC(C4)C2)C3)cc1 (stereo not drawn)	i	i	i	14*	i
O=C(Oc1ccccc1Cl)C1CCN(C(=O)c2ccc(F)cc2)CC1	i	i	i	i	i
SMILES	TRPC6 activator	TRPC4 act	TRPC4 block	TRPC4 PAM	TRPC6 inhibitor
Cc1nc(-c2ccc(-n3nncc3-c3ccco3)cc2)cs1	i	i	i	i	i
COc1ccc(Br)cc1CN1CCC(N2CCCC2)CC1	i	i	i	17*	i
CC(=O)/C(C(=N)N1CCN(Cc2ccccc2)CC1)=C(\C)O	i	i	i	i	i
Cc1ccccc1C1NC(=S)NC2=C1C(=O)CCC2 (stereo not drawn)	i	i	i	i	i
CN1CCN(C(=O)N2c3ccccc3C=Cc3ccccc32)CC1	i	i	i	13*	i
Cc1ccc2nc(N(CCCN(C)C)C(=O)c3sc4ccccc4c3Cl)sc2c1	i	i	i	10*	i
CC1Cc2ccccc2N1C(=O)CSc1nc2c(c(=O)n(C)c(=O)n2C)n1Cc1ccccc1 (stereo not drawn)	i	245*	-7*	13*	i
O=S(=O)(c1ccccc1)N1CCN(c2ccnc3cc(Cl)ccc23)CC1	i	i	i	13*	i
CN1C(=O)C(=O)/C(=C(/O)c2ccc(Br)cc2)C1c1ccc(F)cc1 (stereo not drawn)	i	i	i	i	i
O=C(CCC1CCCC1)c1c(O)c2ccccc2oc1=O	i	193*	i	i	i
O=S(=O)(Cc1ccc(Cl)cc1)NCc1ccc2c(c1)OCO2	i	i	i	i	i
c1ccc(Cn2c(CN3CCCC3)nc3ccccc32)cc1	i	i	-7*	i	i
COc1ccccc1N(C(=O)c1snc(C(N)=O)c1N)C(C(=O)NCc1ccccc1)c1ccc(C)o1 (stereo not drawn)	i	i	-6*	i	i
COc1ccc(-c2csc(N=C(N)N)n2)cc1	i	i	i	i	i
O=C1CN=C(Nc2cccc(C(F)(F)F)c2)N1C1CCCC1	i	i	-6*	i	i
Cc1ccn2c(NC3CCCCC3)c(C(C)C)nc2c1	i	i	-7*	i	i
Cc1cccc(C)c1N1CCc2cn[nH]c21	i	i	-6*	i	i
COc1ccc(C(=O)N2CCN(c3c(C)cccc3C)CC2)cc1OC	i	i	i	17*	i
